Source: ChEMBL document CHEMBL2034960, “Bryonolic acid transcriptional control of anti-inflammatory and antioxidant genes in macrophages in vitro and in vivo” (J Nat Prod, 2012)
Active and inactive are the calls of the source. The rule behind the calls is not given here.

Key:
RAW264.7 [1] = assay: Antiinflammatory activity in mouse RAW264.7 cells assessed as inhibition of LPS-induced iNOS protein expression at 50 uM after 24 hrs by immunoblot analysis relative to control; format: functional, cell-based
[2] = biological target: T1, Nuclear factor erythroid 2-related factor 2 (Mus musculus) (UniProt Q60795); assay: Induction of Nrf2-mediated HO1 […] expression in C57BL/6 mouse primary peritoneal macrophages at 50 uM after 48 hrs by immunoblot analysis
T1 sequence (whole entry): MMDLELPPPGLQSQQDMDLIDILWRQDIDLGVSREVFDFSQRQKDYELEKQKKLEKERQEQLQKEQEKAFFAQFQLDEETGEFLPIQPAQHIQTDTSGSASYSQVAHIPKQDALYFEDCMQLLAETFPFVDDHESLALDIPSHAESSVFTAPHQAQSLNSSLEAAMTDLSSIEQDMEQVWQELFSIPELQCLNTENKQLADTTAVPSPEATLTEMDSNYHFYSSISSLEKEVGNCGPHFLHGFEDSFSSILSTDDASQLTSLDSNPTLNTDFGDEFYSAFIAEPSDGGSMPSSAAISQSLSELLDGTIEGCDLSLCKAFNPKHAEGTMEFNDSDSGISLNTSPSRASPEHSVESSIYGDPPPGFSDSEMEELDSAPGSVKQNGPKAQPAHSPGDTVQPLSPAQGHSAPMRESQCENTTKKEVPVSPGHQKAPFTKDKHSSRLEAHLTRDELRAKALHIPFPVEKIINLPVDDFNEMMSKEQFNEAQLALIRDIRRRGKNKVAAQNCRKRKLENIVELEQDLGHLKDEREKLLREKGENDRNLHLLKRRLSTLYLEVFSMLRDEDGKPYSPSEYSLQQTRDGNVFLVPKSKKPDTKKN

Mus musculus [3] = assay: Induction of HO1 […] expression in Nrf2-knock out C57BL/6 mouse liver at 500 mg/kg, ip measured after 8 hrs by immunoblot analysis
RAW264.7 [4] = assay: Antiinflammatory activity in mouse RAW264.7 cells assessed as inhibition of LPS-induced nitric oxide production at 50 to 100 uM after 24 hrs by Griess method; format: functional; set-up: scale not given: the % may be the effect or the level left
RAW264.7 [5] = assay: Antioxidant activity in LPS-stimulated mouse RAW264.7 cells assessed as induction of HO-1 mRNA expression at 100 uM after 4 hrs by RT-PCR analysis relative to control; format: functional
[6] = biological target: T1, Nuclear factor erythroid 2-related factor 2 (Mus musculus); assay: Induction of Nrf2-mediated GR mRNA expression in mouse RAW264.7 cells at 100 uM after 20 hrs by quantitative RT-PCR analysis relative to control; format: cell-based
[7] = biological target: T1, Nuclear factor erythroid 2-related factor 2 (Mus musculus); assay: Induction of Nrf2-mediated CAT mRNA expression in mouse RAW264.7 cells at 100 uM after 4 to 24 hrs by quantitative RT-PCR analysis relative to control; format: cell-based
RAW264.7 [8] = assay: Antioxidant activity in LPS-stimulated mouse RAW264.7 cells assessed as induction of HO-1 protein expression at 100 uM after 24 hrs by immunoblot analysis; format: functional, cell-based
RAW264.7 [9] = assay: Antioxidant activity in LPS-stimulated mouse RAW264.7 cells assessed as induction of HO-1 […] expression after 24 hrs by immunoblot analysis; format: functional, cell-based
[10] = biological target: T1, Nuclear factor erythroid 2-related factor 2 (Mus musculus); assay: Induction of Nrf2-mediated NQO1 mRNA expression in mouse RAW264.7 cells at 100 uM after 20 hrs by quantitative RT-PCR analysis relative to control; format: cell-based
In short: (§1)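 RAW 264.7 cells (DMEM, 10% FBS, 37°C, 5% CO2) exposed to 100 μM compound for a series of time points without stated LPS activation. Total RNA isolated, converted to cDNA, and NQO1 quantified by TaqMan real-time RT-PCR using mouse-specific assays. Fold change versus control derived by the ΔΔCt relative quantification method (40 cycles, 95/60 °C).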

Mus musculus [11] = assay: Induction of HO1 […] expression in Nrf2-wild type C57BL/6 mouse liver at 500 mg/kg, ip measured after 8 hrs by immunoblot analysis
[12] = biological target: T1, Nuclear factor erythroid 2-related factor 2 (Mus musculus); assay: Induction of Nrf2-mediated GCLC mRNA expression in mouse RAW264.7 cells at 100 uM after 20 hrs by quantitative RT-PCR analysis relative to control; format: cell-based
RAW264.7 [13] = assay: Antiinflammatory activity in mouse RAW264.7 cells assessed as inhibition of LPS-induced iNOS protein expression at 100 uM after 24 hrs by immunoblot analysis; format: functional, cell-based
[14] = biological target: T1, Nuclear factor erythroid 2-related factor 2 (Mus musculus); assay: Induction of Nrf2-mediated GR mRNA expression in mouse RAW264.7 cells at 100 uM after 24 hrs by quantitative RT-PCR analysis relative to control; format: cell-based
RAW264.7 [15] = assay: Antioxidant activity in mouse RAW264.7 cells assessed as induction of HO1 expression after 24 hrs by immunoblot analysis
[16] = biological target: T1, Nuclear factor erythroid 2-related factor 2 (Mus musculus); assay: Induction of Nrf2-mediated CAT mRNA expression in mouse RAW264.7 cells at 100 uM after 20 hrs by quantitative RT-PCR analysis relative to control; format: cell-based
[17] = biological target: T1, Nuclear factor erythroid 2-related factor 2 (Mus musculus); assay: Induction of Nrf2-mediated NQO1 mRNA expression in mouse RAW264.7 cells at 100 uM after 24 hrs by quantitative RT-PCR analysis relative to control; format: cell-based; in short: as §1
[18] = biological target: T1, Nuclear factor erythroid 2-related factor 2 (Mus musculus); assay: Induction of nuclear translocation of Nrf2 in mouse RAW264.7 cells assessed as decrease in cytoplasmic fraction at 50 uM after 1 hr; format: cell-based
In short: (§2)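 RAW 264.7 macrophages treated with 50 or 100 μM compound for various times (1–4 h window examined). Cytoplasmic and nuclear fractions were separated and probed for Nrf2 by immunoblot. Translocation was scored as loss of cytoplasmic Nrf2 and nuclear accumulation relative to DMSO control.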

[19] = biological target: T1, Nuclear factor erythroid 2-related factor 2 (Mus musculus); assay: Induction of nuclear translocation of Nrf2 in mouse RAW264.7 cells assessed as decrease in cytoplasmic fraction at 100 uM after 1 to 4 hrs; format: cell-based; in short: as §2
RAW264.7 [20] = assay: Antioxidant activity in LPS-stimulated mouse RAW264.7 cells assessed as induction of HO-1 mRNA expression at 100 uM after 24 hrs by RT-PCR analysis; format: functional, cell-based
RAW264.7 [21] = assay: Antioxidant activity in mouse RAW264.7 cells assessed as induction of HO1 expression at 100 uM after 6 hrs by immunoblot analysis; format: functional, cell-based
RAW264.7 [22] = assay: Antiinflammatory activity in mouse RAW264.7 cells assessed as inhibition of LPS-induced iNOS […] expression at 50 uM after 24 hrs by immunoblot analysis; format: functional, cell-based
RAW264.7 [23] = assay: Cytotoxicity against mouse RAW264.7 cells at 100 uM after 8 hrs by MTT assay; format: cell-based; settings: raw264.7, 8 h
RAW264.7 [24] = assay: Antiinflammatory activity in mouse RAW264.7 cells assessed as inhibition of LPS-induced iNOS protein expression after 24 hrs by immunoblot analysis; format: functional, cell-based
RAW264.7 [25] = assay: Antioxidant activity in LPS-stimulated mouse RAW264.7 cells assessed as induction of HO-1 protein expression after 24 hrs by immunoblot analysis; format: functional, cell-based

- Activity [2]: Active
- fold change (FC) [6]: 1.5
- Activity [7]: Active
- fold change (FC) [10]: 11.7
- fold change (FC) [12]: 1.8
- Activity [14]: inactive
- fold change (FC) [16]: 3.5
- Activity [17]: Active
- Activity [18]: Active
- Activity [19]: Active
Compound: CC1(C)[C@@H](O)CC[C@]2(C)C3=C(CC[C@@H]12)[C@@]1(C)CC[C@@]2(C)CC[C@@](C)(C(=O)O)C[C@H]2[C@]1(C)CC3 [BRYONOLIC ACID]
- Activity (RAW264.7 [1]): Active
- Activity (Mus musculus [3]): inactive
- Activity (RAW264.7 [4]): 72%
- fold change (FC) (RAW264.7 [5]): 4.1
- Activity (RAW264.7 [8]): Active
- Activity (RAW264.7 [9]): Dose-dependent effect
- Activity (Mus musculus [11]): Active
- Activity (RAW264.7 [13]): Active
- Activity (RAW264.7 [15]): Dose-dependent effect
- Activity (RAW264.7 [20]): Active
- Activity (RAW264.7 [21]): Active
- Activity (RAW264.7 [22]): Active
- Activity (RAW264.7 [23]): Non-toxic
- Activity (RAW264.7 [24]): Dose-dependent effect
- Activity (RAW264.7 [25]): Dose-dependent effect
